{"source": "ChEMBL document CHEMBL1275524", "about": "“Activities of antifungal agents against yeasts and filamentous fungi: assessment according to the methodology of the European Committee on Antimicrobial Susceptibility Testing” (2008)", "key": {"Candida albicans": {"test_system": "Candida albicans", "experiment": "Antifungal activity against Candida albicans", "format": "functional", "summary_of_the_method": "(§1)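 Broth microdilution in flat-bottom plates in RPMI 1640 with 2% glucose; inoculum 0.5 × 105 to 2.5 × 10^5 CFU/ml. MICs were read spectrophotometrically at 24 h. AMB endpoint: ≥90% growth reduction vs drug-free control well. Azole and CPF endpoint: 50% reduction in optical density. MFC was taken as the lowest concentration giving 99% killing.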"}, "Nakaseomyces glabratus": {"test_system": "Nakaseomyces glabratus", "experiment": "Antifungal activity against Candida glabrata", "format": "functional", "summary_of_the_method": "as §1"}, "Candida parapsilosis": {"test_system": "Candida parapsilosis", "experiment": "Antifungal activity against Candida parapsilosis", "format": "functional", "settings": "Lodderomyces parapsilosis", "summary_of_the_method": "as §1"}, "Pichia kudriavzevii": {"test_system": "Pichia kudriavzevii", "experiment": "Antifungal activity against Candida krusei", "format": "functional", "summary_of_the_method": "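EUCAST broth microdilution for yeasts in flat-bottom plates, RPMI 1640 with 2% glucose, inoculum 0.5 × 105 to 2.5 × 10^5 CFU/ml. […] MFC is the lowest concentration giving 99% killing.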"}, "Clavispora lusitaniae": {"test_system": "Clavispora lusitaniae", "experiment": "Antifungal activity against Candida lusitaniae", "format": "functional", "summary_of_the_method": "as §1"}, "Candida tropicalis": {"test_system": "Candida tropicalis", "experiment": "Antifungal activity against Candida tropicalis", "format": "functional", "summary_of_the_method": "as §1"}, "[1]": {"test_system": "Meyerozyma guilliermondii", "experiment": "Antifungal activity against Candida guilliermondii", "format": "functional", "summary_of_the_method": "as §1"}, "Saccharomyces cerevisiae": {"test_system": "Saccharomyces cerevisiae", "experiment": "Antifungal activity against Saccharomyces cerevisiae", "format": "functional", "summary_of_the_method": "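Broth microdilution following EUCAST for fermentative yeasts, in flat-bottom plates with RPMI 1640 plus 2% glucose. Inoculum was 0.5 × 10^5 to 2.5 × 10^5 CFU/ml. End points were read spectrophotometrically at 24 h: ≥90% growth reduction versus a drug-free control for amphotericin B, and 50% OD reduction for azoles and caspofungin. MFC was the lowest concentration giving 99% killing.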"}, "[2]": {"experiment": "Antifungal activity against Cryptococcus neoformans var. neoformans", "format": "functional", "settings": "Cryptococcus deneoformans", "summary_of_the_method": "(§2)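 EUCAST yeast microdilution, modified for nonfermentative yeasts: plates were sealed and agitated at 350 rpm and 30°C for 48 h.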"}, "Cryptococcus gattii": {"test_system": "Cryptococcus gattii", "experiment": "Antifungal activity against Cryptococcus neoformans var. gattii", "format": "functional, Cryptococcus bacillisporus", "summary_of_the_method": "as §2"}, "Trichosporon inkin": {"test_system": "Trichosporon inkin", "experiment": "Antifungal activity against Trichosporon inkin", "format": "functional", "summary_of_the_method": "(§3)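 Nonfermentative yeasts were tested by the EUCAST microdilution recommendations with one change: plates were sealed and agitated at 350 rpm and 30°C for 48 h.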"}, "Trichosporon asahii": {"test_system": "Trichosporon asahii", "experiment": "Antifungal activity against Trichosporon asahii", "format": "functional", "summary_of_the_method": "as §3"}, "Geotrichum candidum": {"test_system": "Geotrichum candidum", "experiment": "Antifungal activity against Geotrichum candidum", "format": "functional"}, "Aspergillus fumigatus": {"test_system": "Aspergillus fumigatus", "experiment": "Antifungal activity against Aspergillus fumigatus", "format": "functional"}, "Aspergillus terreus": {"test_system": "Aspergillus terreus", "experiment": "Antifungal activity against Aspergillus terreus", "format": "functional"}, "Aspergillus flavus": {"test_system": "Aspergillus flavus", "experiment": "Antifungal activity against Aspergillus flavus", "format": "functional"}, "Aspergillus niger": {"test_system": "Aspergillus niger", "experiment": "Antifungal activity against Aspergillus niger", "format": "functional"}, "Rhizomucor": {"test_system": "Rhizomucor", "experiment": "Antifungal activity against Rhizomucor species", "format": "functional"}, "Lichtheimia corymbifera": {"test_system": "Lichtheimia corymbifera", "experiment": "Antifungal activity against Absidia corymbifera", "format": "functional"}, "Absidia": {"test_system": "Absidia", "experiment": "Antifungal activity against Absidia species", "format": "functional"}, "[3]": {"experiment": "Antifungal activity against Rhizopus microsporus var. oligosporus", "format": "functional", "summary_of_the_method": "(§4)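 Broth microdilution following the EUCAST reference procedure for spore-forming moulds, in flat-bottom plates with RPMI 1640 plus 2% glucose. Inoculum was 2 × 10^5 to 5 × 10^5 CFU/ml. MICs were read visually at 24 and 48 h as 100% growth reduction versus a drug-free control for polyenes and azoles. MEC was used for caspofungin. Tests were run in duplicate and repeated twice.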"}, "Rhizopus arrhizus": {"test_system": "Rhizopus arrhizus", "experiment": "Antifungal activity against Rhizopus oryzae", "format": "functional", "summary_of_the_method": "as §4"}, "Rhizopus": {"test_system": "Rhizopus", "experiment": "Antifungal activity against Rhizopus species", "format": "functional", "summary_of_the_method": "as §4"}, "Mucor hiemalis": {"test_system": "Mucor hiemalis", "experiment": "Antifungal activity against Mucor hiemalis", "format": "functional"}, "Mucor": {"test_system": "Mucor", "experiment": "Antifungal activity against Mucor species", "format": "functional"}, "Cunninghamella": {"test_system": "Cunninghamella", "experiment": "Antifungal activity against Cunninghamella species", "format": "functional"}, "Lomentospora prolificans": {"test_system": "Lomentospora prolificans", "experiment": "Antifungal activity against Scedosporium prolificans", "format": "functional", "summary_of_the_method": "as §4"}, "Scedosporium apiospermum": {"test_system": "Scedosporium apiospermum", "experiment": "Antifungal activity against Scedosporium apiospermum", "format": "functional", "summary_of_the_method": "as §4"}, "Talaromyces marneffei": {"test_system": "Talaromyces marneffei", "experiment": "Antifungal activity against Penicillium marneffei", "format": "functional"}, "Penicillium sp.": {"test_system": "Penicillium sp.", "experiment": "Antifungal activity against Penicillium species", "format": "functional"}, "Fusarium solani": {"test_system": "Fusarium solani", "experiment": "Antifungal activity against Fusarium solani", "format": "functional"}, "Fusarium oxysporum": {"test_system": "Fusarium oxysporum", "experiment": "Antifungal activity against Fusarium oxysporum", "format": "functional"}, "Sporothrix schenckii": {"test_system": "Sporothrix schenckii", "experiment": "Antifungal activity against Sporothrix schenckii", "format": "functional", "summary_of_the_method": "as §4"}, "Curvularia lunata": {"test_system": "Curvularia lunata", "experiment": "Antifungal activity against Curvularia lunata", "format": "functional"}, "Curvularia australiensis": {"test_system": "Curvularia australiensis", "experiment": "Antifungal activity against Bipolaris australiensis", "format": "functional", "summary_of_the_method": "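Dematiaceous fungi were tested by the EUCAST spore-forming mold reference procedure: flat-bottom microdilution plates, RPMI 1640 plus 2% glucose, inoculum 2 × 105 to 5 × 10^5 CFU/ml. Endpoints were read visually at 24 and 48 h. Polyenes and azoles: 100% growth reduction vs drug-free control. CPF: minimum effective concentration. Run in duplicate and repeated twice.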"}}}
{"smiles": "C[C@@H]1[C@H](O)[C@@H](C)/C=C/C=C/C=C/C=C/C=C/C=C/C=C/[C@H](O[C@@H]2O[C@H](C)[C@@H](O)[C@H](N)[C@@H]2O)C[C@@H]2O[C@](O)(C[C@@H](O)C[C@@H](O)[C@H](O)CC[C@@H](O)C[C@@H](O)CC(=O)O[C@H]1C)C[C@H](O)[C@H]2C(=O)O", "note": "[AMPHOTERICIN B]", "values": [{"measurement": "MFC", "setting": "Candida albicans", "value": 2, "unit": "µg/mL"}, {"measurement": "MFC", "setting": "Nakaseomyces glabratus", "value": 0.5, "unit": "µg/mL"}, {"measurement": "MFC", "setting": "Candida parapsilosis", "value": 4, "unit": "µg/mL"}, {"measurement": "MFC", "setting": "Pichia kudriavzevii", "value": 0.5, "unit": "µg/mL"}, {"measurement": "MFC", "setting": "Clavispora lusitaniae", "value": 4, "unit": "µg/mL"}, {"measurement": "MFC", "setting": "Candida tropicalis", "value": 0.5, "unit": "µg/mL"}, {"measurement": "MFC", "setting": "[1]", "value": 2, "unit": "µg/mL"}, {"measurement": "MFC", "setting": "Saccharomyces cerevisiae", "value": "> 4", "unit": "µg/mL"}, {"measurement": "MFC", "setting": "[2]", "value": 1, "unit": "µg/mL"}, {"measurement": "MFC", "setting": "Cryptococcus gattii", "value": 1, "unit": "µg/mL"}, {"measurement": "MFC", "setting": "Trichosporon inkin", "value": 1, "unit": "µg/mL"}, {"measurement": "MFC", "setting": "Trichosporon asahii", "value": 4, "unit": "µg/mL"}, {"measurement": "MFC", "setting": "Geotrichum candidum", "value": "> 4", "unit": "µg/mL"}, {"measurement": "MFC", "setting": "Aspergillus fumigatus", "value": 0.5, "unit": "µg/mL"}, {"measurement": "MFC", "setting": "Aspergillus terreus", "value": "> 4", "unit": "µg/mL"}, {"measurement": "MFC", "setting": "Aspergillus flavus", "value": "> 4", "unit": "µg/mL"}, {"measurement": "MFC", "setting": "Aspergillus niger", "value": "> 4", "unit": "µg/mL"}, {"measurement": "MFC", "setting": "Rhizomucor", "value": 1, "unit": "µg/mL"}, {"measurement": "MFC", "setting": "Lichtheimia corymbifera", "value": 1, "unit": "µg/mL"}, {"measurement": "MFC", "setting": "Absidia", "value": 1, "unit": "µg/mL"}, {"measurement": "MFC", "setting": "[3]", "value": 4, "unit": "µg/mL"}, {"measurement": "MFC", "setting": "Rhizopus arrhizus", "value": 4, "unit": "µg/mL"}, {"measurement": "MFC", "setting": "Rhizopus", "value": 2, "unit": "µg/mL"}, {"measurement": "MFC", "setting": "Mucor hiemalis", "value": 1, "unit": "µg/mL"}, {"measurement": "MFC", "setting": "Mucor", "value": 1, "unit": "µg/mL"}, {"measurement": "MFC", "setting": "Cunninghamella", "value": "> 8", "unit": "µg/mL"}, {"measurement": "MFC", "setting": "Lomentospora prolificans", "value": "> 8", "unit": "µg/mL"}, {"measurement": "MFC", "setting": "Scedosporium apiospermum", "value": "> 8", "unit": "µg/mL"}, {"measurement": "MFC", "setting": "Talaromyces marneffei", "value": "> 4", "unit": "µg/mL"}, {"measurement": "MFC", "setting": "Penicillium sp.", "value": "> 4", "unit": "µg/mL"}, {"measurement": "MFC", "setting": "Fusarium solani", "value": "> 8", "unit": "µg/mL"}, {"measurement": "MFC", "setting": "Fusarium oxysporum", "value": 1, "unit": "µg/mL"}, {"measurement": "MFC", "setting": "Sporothrix schenckii", "value": "> 8", "unit": "µg/mL"}, {"measurement": "MFC", "setting": "Curvularia lunata", "value": 1, "unit": "µg/mL"}, {"measurement": "MFC", "setting": "Curvularia australiensis", "value": 1, "unit": "µg/mL"}]}
